Assay results: ChEMBL document CHEMBL3085754, “Clicking 3'-azidothymidine into novel potent inhibitors of human immunodeficiency virus” (J Med Chem, 2013)
Calls of active or inactive are those of the source. The calls are words filed in the database; no cut-off is given here.

Experiments:
[1] = molecular target: Human immunodeficiency virus type 1 reverse transcriptase (Human immunodeficiency virus 1) (UniProt Q72547); test: Binding affinity to HIV1 reverse transcriptase assessed as compound incorporation into DNA by primer extension assay
[2] = molecular target: Human immunodeficiency virus type 1 reverse transcriptase (Human immunodeficiency virus 1, UniProt Q72547); test: Inhibition of HIV1 reverse transcriptase-mediated [H3]TTP incorporation into poly(rA)-oligo(dT)16 DNA preincubated for 5 mins prior to primer/template and substrate addition by liquid scintillation spectrometric analysis
In short: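 10 nM wt HIV-1 RT preincubated 5 min with inhibitor in DMSO (1% final), then 40 nM poly(rA)-oligo(dT)16 and 10 μM [3H]TTP added. Buffer 50 mM Tris-HCl pH 8.0, 60 mM KCl, 10 mM MgCl2; 20 min at 37°C. Quenched with cold 10% TCA/20 mM pyrophosphate, glass-fibre filtered, washed with TCA and ethanol, incorporation counted by liquid scintillation.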

[3] = molecular target: Human immunodeficiency virus type 1 reverse transcriptase (Human immunodeficiency virus 1) (UniProt Q72547); test: Induction of AZT-resistant HIV1 reverse transcriptase assessed as rate of ATP-mediated excision of chain-terminating nucleotides by phosphorimaging analysis
In short: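 5'-32P-labelled DNA primer annealed 1:1.5 to 40-nt RNA template, then chain-terminated with AZT-TP or the triphosphate analogue. AZT-resistant RT and terminated template/primer (2:1) in 50 mM Tris-HCl pH 8.0, 50 mM KCl. Started with 6 mM MgCl2 and 3 mM pyrophosphatase-pretreated ATP, 37°C. Stopped at timed points with formamide/EDTA dye and resolved by denaturing gel.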

[4] = molecular target: Human immunodeficiency virus type 1 reverse transcriptase (Human immunodeficiency virus 1) (UniProt Q72547); test: Binding affinity to HIV1 reverse transcriptase assessed as compound-terminated template/primer translocation from N-site to P-site of enzyme preincubated for 20 mins prior to TTP addition measured after 10 mins by gel electrophoretic analysis
In short: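 50 nM 32P-labelled primer/RNA template with 300 nM RT in 120 mM Na cacodylate pH 7.0, 20 mM NaCl, 6 mM MgCl2 and 100 μM AZT-TP or triphosphate analogue, 20 min at 37°C, for chain-terminator incorporation. Varying TTP then added for 10 min, followed by 500 μM Fe(NH4)2SO4 cleavage. Products resolved by denaturing gel electrophoresis.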

CEM-SS [5] = test: (§1) Cytotoxicity against human CEM-SS cells assessed as cell viability after 6 days by MTS assay; type: cell-based; settings: cem-ss, 144 h
CEM-SS [6] = test: Cytotoxicity against human CEM-SS cells assessed as cell viability at 10 uM after 6 days by MTS assay relative to control; type: cell-based; settings: 144 h
[7] = test system: Human immunodeficiency virus 1; test: Antiviral activity against NNRTI-resistant Human immunodeficiency virus 1; type: functional, organism-based
[8] = test system: Human immunodeficiency virus 1; test: Antiviral activity against wild type Human immunodeficiency virus 1 expressing p24 infected in human HeLa P4/R5 cells preincubated for 16 hrs prior to virus infection measured after 48 hrs by beta-galactosidase-based single replication cycle assay; type: functional, organism-based; settings: for EC50: Human immunodeficiency virus 1, P4/R5
In short: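 P4R5 indicator cells express CD4, CXCR4, CCR5 and an HIV LTR-driven β-galactosidase reporter, and were kept in DMEM/10% FBS with puromycin. Cells were seeded at 5×10^3 per well and exposed to varying drug concentrations for 16 h. They were then inoculated with 25 ng HIV-1 p24 per well. Infection was quantified 48 h post-infection by fluorescence-based β-galactosidase detection.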

[9] = test system: Human immunodeficiency virus 1; test: Ratio of EC50 for NNRTI-resistant Human immunodeficiency virus 1 to EC50 for wild type Human immunodeficiency virus 1 expressing p24; type: functional
[10] = Therapeutic index, ratio of CC50 for human CEM-SS cells to EC50 for Human immunodeficiency virus 1 3B; type: cell-based; settings: read-out: Ratio CC50/EC50
[11] = test system: Human immunodeficiency virus 1; test: Antiviral activity against Human immunodeficiency virus 1 3B infected in human CEM-SS cells assessed as inhibition of virus-induced cytopathic effect after 6 days by MTS assay; type: functional, organism-based; settings: 144 h
[12] = test system: Human immunodeficiency virus 1; test: Antiviral activity against Human immunodeficiency virus 1 3B infected in human CEM-SS cells assessed as inhibition of virus-induced cytopathic effect at 10 uM after 6 days by MTS assay relative to control; type: functional; settings: 144 h
[13] = as §1; type: cell-based; settings: CEM-SS cells
[14] = test system: Human immunodeficiency virus 1; test: Antiviral activity against AZT-resistant Human immunodeficiency virus 1 expressing D67N/K70R/T215F/K219Q reverse transcriptase mutation; type: functional, organism-based
[15] = test system: Human immunodeficiency virus 1; test: Ratio of EC50 for AZT-resistant Human immunodeficiency virus 1 to EC50 for wild type Human immunodeficiency virus 1 expressing p24; type: functional

Cc1cn([C@H]2C[C@H](O)[C@@H](COP(=O)(O)OP(=O)(O)OP(=O)(O)O)O2)c(=O)[nH]c1=O
Activity [1]: Active

Cc1cn([C@H]2C[C@H](n3nncc3-c3cccc4ccccc34)[C@@H](COP(=O)(O)OP(=O)(O)OP(=O)(O)O)O2)c(=O)[nH]c1=O
IC50 [2]: 3.7 µM | Activity [3]: 0.0126 min⁻¹ | Activity [4]: Active

Cc1cn([C@H]2C[C@H](N=[N+]=[N-])[C@@H](COP(=O)(O)OP(=O)(O)OP(=O)(O)O)O2)c(=O)[nH]c1=O
Activity [1]: Active

Cc1cn([C@H]2C[C@H](n3nncc3COc3ccc4ccccc4c3)[C@@H](CO)O2)c(=O)[nH]c1=O
CC50 (CEM-SS [5]): 70 µM | Activity (CEM-SS [6]): 95% | EC50 [7]: 2.4 µM | EC50 [8]: > 5 µM | Ratio EC50 [9]: <0.5 | selectivity ratio [10]: 37 | EC50 [11]: 1.9 µM | inhibition at 10 µM [12]: 88%

Cc1cn([C@H]2C[C@H](N=[N+]=[N-])[C@@H](CO)O2)c(=O)[nH]c1=O [ZIDOVUDINE]
CC50 at 144 h [13]: > 1 µM | EC50 [14]: 7.9 µM | EC50 [7]: 0.12 µM | Activity [3]: 0.024 min⁻¹ | EC50 [8]: 0.14 µM | EC50 [11]: 0.0053 µM | Activity [4]: Active

Cc1cn([C@H]2C[C@H](n3nncc3-c3cc4ccccc4c4ccccc34)[C@@H](COP(=O)(O)OP(=O)(O)OP(=O)(O)O)O2)c(=O)[nH]c1=O
IC50 [2]: 11.8 µM

Cc1cn([C@H]2C[C@H](n3nncc3-c3cccc4ccccc34)[C@@H](CO)O2)c(=O)[nH]c1=O
CC50 (CEM-SS [5]): 61 µM | Activity (CEM-SS [6]): 100% | EC50 [14]: 9.1 µM | EC50 [7]: 0.6 µM | Activity [8]: Dose-dependent effect | EC50 [8]: 1 µM | Ratio EC50 [9]: 0.6 | selectivity ratio [10]: 910 | Ratio EC50 [15]: 9 | EC50 [11]: 0.067 µM | inhibition at 10 µM [12]: 83%
